Assay results: ChEMBL document CHEMBL2086314, “Synthesis and anticonvulsant activity of new N-Mannich bases derived from 3-(2-fluorophenyl)- and 3-(2-bromophenyl)-pyrrolidine-2,5-diones. Part II” (Bioorg Med Chem, 2012)
Calls of active or inactive are those of the source. The rule behind the calls is not given here.

Experiments:
[1] = Neurotoxicity in ip dosed CF-1 albino mouse assessed as motor impairment by rotarod test; assay type: toxicity, organism-based; conditions: in vivo
Mus musculus [2] = assay: Anticonvulsant activity in ip dosed 6 Hz psychomotor-induced seizure in CF-1 albino mouse assessed as time of peak effect; assay type: functional
Mus musculus [3] = assay: Anticonvulsant activity in ip dosed CF-1 albino mouse assessed as protection from maximal electric shock-induced seizures measured after 0.5 hrs; assay type: functional; conditions: read-out: MED
Method in brief: (§1)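 Male CF-1 mice dosed ip at 30, 100 or 300 mg/kg, suspension in 0.5% methylcellulose/water. MES: corneal electrodes primed with electrolyte containing anaesthetic, 50 mA, 60 Hz, 0.2 s. Examined 0.5 and 4 h after dosing. Value is the minimum dose protecting half or more of the animals.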

Mus musculus [4] = assay: Neurotoxicity in CF-1 albino mouse assessed as myoclonic jerks at 100 mg/kg, ip measured after 0.5 hrs by rotarod test; assay type: toxicity, organism-based; parameters: dose 100 mg/kg, route intraperitoneal; conditions: in vivo
Mus musculus [5] = assay: Anticonvulsant activity in ip dosed CF-1 albino mouse assessed as protection from maximal electric shock-induced seizures measured after 4 hrs; assay type: functional; conditions: read-out: MED; method in brief: as §1
Mus musculus [6] = assay: Anticonvulsant activity in ip dosed CF-1 albino mouse assessed as protection against subcutaneous pentylenetetrazol-induced seizures measured after 4 hrs; assay type: functional; conditions: read-out: MED
Method in brief: (§2)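 scPTZ test in male CF-1 mice. Compound suspended in 0.5% methylcellulose/water, ip at 30, 100 or 300 mg/kg. Pentylenetetrazole 85 mg/kg (CD97, clonic seizures lasting at least 5 s) given subcutaneously at the test time, read at 0.5 and 4 h. Value is the minimum dose protecting half or more of the animals.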

Mus musculus [7] = assay: Neurotoxicity in ip dosed CF-1 albino mouse assessed as motor impairment measured after 0.5 hrs by rotarod test; assay type: toxicity, organism-based; conditions: in vivo
Method in brief: (§3)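 Rotarod neurotoxicity in male CF-1 mice given ip doses of 30, 100 or 300 mg/kg (0.5% methylcellulose suspension), examined 0.5 and 4 h after dosing. Impairment means failing to hold balance on the rod for 1 min. Value is the minimum dose causing toxicity in half or more of the animals; response comments are recorded.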

Mus musculus [8] = assay: Neurotoxicity in CF-1 albino mouse assessed as motor impairment at 300 mg/kg, ip measured after 4 hrs by rotarod test; assay type: toxicity, organism-based; parameters: dose 300 mg/kg, route intraperitoneal; conditions: in vivo; method in brief: as §3
Mus musculus [9] = assay: Anticonvulsant activity in ip dosed CF-1 albino mouse assessed as protection against subcutaneous pentylenetetrazol-induced seizures measured after 0.5 hrs; assay type: functional; conditions: read-out: MED; method in brief: as §2
Mus musculus [10] = assay: Neurotoxicity in CF-1 albino mouse assessed as myoclonic jerks at 300 mg/kg, ip measured after 4 hrs by rotarod test; assay type: toxicity, organism-based; parameters: dose 300 mg/kg, route intraperitoneal; conditions: in vivo
Rattus norvegicus [11] = assay: Anticonvulsant activity in Sprague-Dawley rat assessed as protection from maximum electric shock-induced seizures at 30 mg/kg, po measured after 0.25 hrs; assay type: functional
Method in brief: (§4)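 Male Sprague–Dawley rats, four per group, given 30 mg/kg orally as a suspension in 0.5% methylcellulose/water. MES stimulus 150 mA, 60 Hz, 0.2 s via corneal electrodes. Tested at 0.25, 0.5, 1, 2 and 4 h; value is rats protected out of four.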

Rattus norvegicus [12] = assay: Anticonvulsant activity in Sprague-Dawley rat assessed as protection from maximum electric shock-induced seizures at 30 mg/kg, po measured after 0.5 hrs; assay type: functional; method in brief: as §4
Rattus norvegicus [13] = assay: Anticonvulsant activity in Sprague-Dawley rat assessed as protection from maximum electric shock-induced seizures at 30 mg/kg, po measured after 1 hr; assay type: functional; method in brief: as §4
Rattus norvegicus [14] = assay: Anticonvulsant activity in Sprague-Dawley rat assessed as protection from maximum electric shock-induced seizures at 30 mg/kg, po measured after 2 hrs; assay type: functional; method in brief: as §4
Rattus norvegicus [15] = assay: Anticonvulsant activity in Sprague-Dawley rat assessed as protection from maximum electric shock-induced seizures at 30 mg/kg, po measured after 4 hrs; assay type: functional; method in brief: as §4
Rattus norvegicus [16] = assay: Neurotoxicity in Sprague-Dawley rat assessed as motor impairment at 30 mg/kg, po by rotarod test; assay type: toxicity, organism-based; parameters: dose 30 mg/kg, route oral; conditions: in vivo
Method in brief: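 Male Sprague–Dawley rats, four animals, oral 30 mg/kg in 0.5% methylcellulose/water. Motor impairment on the rotarod (failure to keep balance for 1 min) assessed alongside MES at five times from 0.25 to 4 h.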

Mus musculus [17] = assay: Anticonvulsant activity in CF-1 albino mouse assessed as protection from maximal electric shock-induced seizures at 300 mg/kg, ip measured after 0.5 hrs; assay type: functional, organism-based; parameters: dose 300 mg/kg; method in brief: as §1
Mus musculus [18] = assay: Anticonvulsant activity in CF-1 albino mouse assessed as protection from maximal electric shock-induced seizures at 100 mg/kg, ip measured after 6 hrs; assay type: functional, organism-based; parameters: dose 100 mg/kg
Mus musculus [19] = assay: Neurotoxicity in CF-1 albino mouse assessed as motor impairment, ip measured after 4 hrs by rotarod test; assay type: toxicity, organism-based; conditions: in vivo
Mus musculus [20] = assay: Neurotoxicity in CF-1 albino mouse assessed as motor impairment at 300 mg/kg, ip measured after 0.5 hrs by rotarod test; assay type: toxicity, organism-based; parameters: dose 300 mg/kg, route intraperitoneal; conditions: in vivo; method in brief: as §3
Rattus norvegicus [21] = assay: Anticonvulsant activity in po dosed Sprague-Dawley rat assessed as protection from maximum electric shock-induced seizures; assay type: functional
Method in brief: (§5)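 Male Sprague–Dawley rats dosed orally (0.5% methylcellulose suspension). MES 150 mA, 60 Hz, 0.2 s; rotarod impairment is failure to keep balance for 1 min. Groups of eight, at the previously estimated time of peak effect, with doses varied until at least three points fell in the 10–90% range. ED50/TD50 with 95% confidence intervals from regression; PI = TD50/ED50.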

[22] = Neurotoxicity in po dosed Sprague-Dawley rat assessed as motor impairment measured at time of peak effect by rotarod test; assay type: toxicity, organism-based; conditions: in vivo; method in brief: as §5
Rattus norvegicus [23] = organism: Rattus norvegicus; assay: Protective index, ratio of TD50 for Sprague-Dawley rat to ED50 for Sprague-Dawley rat assessed as protection from maximum electric shock-induced seizures; assay type: functional; method in brief: as §5
Rattus norvegicus [24] = assay: Anticonvulsant activity in po dosed maximum electric shock-induced Sprague-Dawley rat assessed as time of peak effect; assay type: functional; method in brief: as §5
Mus musculus [25] = assay: Anticonvulsant activity in CF-1 albino mouse assessed as protection against 6 Hz psychomotor seizure at 75 mg/kg, ip measured after 0.25 hrs; assay type: functional; conditions: route intraperitoneal
Method in brief: (§6)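 6-Hz psychomotor seizure in male CF-1 mice, compound suspended in 0.5% methylcellulose/water, given ip (100 or 75 mg/kg). Corneal stimulation with 0.2 ms monopolar rectangular pulses at 6 Hz for 3 s, 32 mA, constant-current device. Protected if normal exploratory behaviour resumes within 10 s. Tested 0.25–4 h after dosing; value is mice protected out of four.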

Mus musculus [26] = assay: Anticonvulsant activity in CF-1 albino mouse assessed as protection against 6 Hz psychomotor seizure at 75 mg/kg, ip measured after 0.5 hrs; assay type: functional; conditions: route intraperitoneal; method in brief: as §6
Mus musculus [27] = assay: Anticonvulsant activity in CF-1 albino mouse assessed as protection against 6 Hz psychomotor seizure at 75 mg/kg, ip measured after 1 hr; assay type: functional; conditions: route intraperitoneal; method in brief: as §6
Mus musculus [28] = assay: Anticonvulsant activity in CF-1 albino mouse assessed as protection against 6 Hz psychomotor seizure at 75 mg/kg, ip measured after 2 hrs; assay type: functional; conditions: route intraperitoneal; method in brief: as §6
Mus musculus [29] = assay: Anticonvulsant activity in CF-1 albino mouse assessed as protection against 6 Hz psychomotor seizure at 75 mg/kg, ip measured after 4 hrs; assay type: functional; conditions: route intraperitoneal; method in brief: as §6
Mus musculus [30] = assay: Neurotoxicity in CF-1 albino mouse assessed as inability to grasp rotarod at 300 mg/kg, ip measured after 0.5 hrs by rotarod test; assay type: toxicity, organism-based; parameters: dose 300 mg/kg, route intraperitoneal; conditions: in vivo; method in brief: as §3
Mus musculus [31] = assay: Anticonvulsant activity in CF-1 albino mouse assessed as protection against subcutaneous pentylenetetrazol-induced seizures at 300 mg/kg, ip measured after 4 hrs; assay type: functional, organism-based; parameters: dose 300 mg/kg; method in brief: as §2
Mus musculus [32] = assay: Neurotoxicity in CF-1 albino mouse assessed as myoclonic jerks at 300 mg/kg, ip measured after 0.5 hrs by rotarod test; assay type: toxicity, organism-based; parameters: dose 300 mg/kg, route intraperitoneal; conditions: in vivo
Mus musculus [33] = assay: Anticonvulsant activity in CF-1 albino mouse assessed as protection against 6 Hz psychomotor seizure at 100 mg/kg, ip measured after 0.25 hrs; assay type: functional; conditions: route intraperitoneal; method in brief: as §6
Mus musculus [34] = assay: Anticonvulsant activity in CF-1 albino mouse assessed as protection against 6 Hz psychomotor seizure at 100 mg/kg, ip measured after 0.5 hrs; assay type: functional; conditions: route intraperitoneal; method in brief: as §6
Mus musculus [35] = assay: Anticonvulsant activity in CF-1 albino mouse assessed as protection against 6 Hz psychomotor seizure at 100 mg/kg, ip measured after 1 hr; assay type: functional; conditions: route intraperitoneal; method in brief: as §6
Mus musculus [36] = assay: Anticonvulsant activity in CF-1 albino mouse assessed as protection against 6 Hz psychomotor seizure at 100 mg/kg, ip measured after 2 hrs; assay type: functional; conditions: route intraperitoneal; method in brief: as §6
Mus musculus [37] = assay: Anticonvulsant activity in CF-1 albino mouse assessed as protection against 6 Hz psychomotor seizure at 100 mg/kg, ip measured after 4 hrs; assay type: functional; conditions: route intraperitoneal; method in brief: as §6

Compound | minimal effective dose (Mus musculus [3]) [mg/kg] | Activity (Mus musculus [4]) | minimal effective dose (Mus musculus [5]) [mg/kg] | minimal effective dose (Mus musculus [6]) [mg/kg] | MTC (Mus musculus [7]) [mg/kg] | Activity (Mus musculus [8]) | minimal effective dose (Mus musculus [9]) [mg/kg] | Activity (Mus musculus [10]) | Activity (Rattus norvegicus [11]) [%] | Activity (Rattus norvegicus [12]) [%] | Activity (Rattus norvegicus [13]) [%] | Activity (Rattus norvegicus [14]) [%] | Activity (Rattus norvegicus [15]) [%] | Activity (Rattus norvegicus [16]) | Activity (Mus musculus [17]) | other results
CC[C@@H](C(N)=O)N1CCCC1=O | – | – | – | – | – | – | – | – | – | – | – | – | – | – | – | TD50 [1]: > 500 mg/kg; Time (Mus musculus [2]): 1 h
Cl.Cl.O=C1CC(c2ccccc2Br)C(=O)N1CN1CCN(CCO)CC1 (racemic) | 100 | Toxic | 100 | 300 | 300 | Non-toxic | 100 | Toxic | 25 | 25 | 0 | 0 | 25 | Non-toxic | – | –
O=C1CC(c2ccccc2Br)C(=O)N1CN1CCN(c2ncccn2)CC1 (racemic) | – | Toxic | 100 | 300 | 300 | – | 100 | Toxic | – | – | – | – | – | – | inactive | Activity (Mus musculus [18]): Active; MTC (Mus musculus [19]): 300 mg/kg
O=C1CC(c2ccccc2Br)C(=O)N1CN1CCN(c2cccc(Cl)c2)CC1 (racemic) | – | – | 100 | – | – | Non-toxic | – | – | 0 | 25 | 50 | 100 | 100 | Non-toxic | inactive | Activity (Mus musculus [20]): Non-toxic; ED50 (Rattus norvegicus [21]): 26.4 mg/kg; TD50 [22]: 126 mg/kg; Ratio TD50/ED50 (Rattus norvegicus [23]): 4.77; Time (Rattus norvegicus [24]): 4 h; Activity (Mus musculus [25]): 25%; Activity (Mus musculus [26]): 25%; Activity (Mus musculus [27]): 25%; Activity (Mus musculus [28]): 25%; Activity (Mus musculus [29]): 25%
O=C1CC(c2ccccc2F)C(=O)N1CN1CCN(Cc2ccccc2)CC1 (racemic) | 300 | – | 300 | – | 300 | Non-toxic | 300 | – | – | – | – | – | – | – | – | Activity (Mus musculus [30]): Toxic; Activity (Mus musculus [31]): inactive; Activity (Mus musculus [32]): Toxic; Activity (Mus musculus [33]): 0%; Activity (Mus musculus [34]): 25%; Activity (Mus musculus [35]): 0%; Activity (Mus musculus [36]): 0%; Activity (Mus musculus [37]): 0%
